PMC10213863 (Cell Reports Medicine, 2023)

How the values were obtained:
TLR7 = molecular target: T1, TLR7 (Homo sapiens, UniProt Q9NYK1); test: Human PBMC assay, ssRNA-induced IFN-α; assay type: cell-based; conditions: human PBMCs, mean ± SEM (n)
T1 sequence (Q9NYK1 27-1049): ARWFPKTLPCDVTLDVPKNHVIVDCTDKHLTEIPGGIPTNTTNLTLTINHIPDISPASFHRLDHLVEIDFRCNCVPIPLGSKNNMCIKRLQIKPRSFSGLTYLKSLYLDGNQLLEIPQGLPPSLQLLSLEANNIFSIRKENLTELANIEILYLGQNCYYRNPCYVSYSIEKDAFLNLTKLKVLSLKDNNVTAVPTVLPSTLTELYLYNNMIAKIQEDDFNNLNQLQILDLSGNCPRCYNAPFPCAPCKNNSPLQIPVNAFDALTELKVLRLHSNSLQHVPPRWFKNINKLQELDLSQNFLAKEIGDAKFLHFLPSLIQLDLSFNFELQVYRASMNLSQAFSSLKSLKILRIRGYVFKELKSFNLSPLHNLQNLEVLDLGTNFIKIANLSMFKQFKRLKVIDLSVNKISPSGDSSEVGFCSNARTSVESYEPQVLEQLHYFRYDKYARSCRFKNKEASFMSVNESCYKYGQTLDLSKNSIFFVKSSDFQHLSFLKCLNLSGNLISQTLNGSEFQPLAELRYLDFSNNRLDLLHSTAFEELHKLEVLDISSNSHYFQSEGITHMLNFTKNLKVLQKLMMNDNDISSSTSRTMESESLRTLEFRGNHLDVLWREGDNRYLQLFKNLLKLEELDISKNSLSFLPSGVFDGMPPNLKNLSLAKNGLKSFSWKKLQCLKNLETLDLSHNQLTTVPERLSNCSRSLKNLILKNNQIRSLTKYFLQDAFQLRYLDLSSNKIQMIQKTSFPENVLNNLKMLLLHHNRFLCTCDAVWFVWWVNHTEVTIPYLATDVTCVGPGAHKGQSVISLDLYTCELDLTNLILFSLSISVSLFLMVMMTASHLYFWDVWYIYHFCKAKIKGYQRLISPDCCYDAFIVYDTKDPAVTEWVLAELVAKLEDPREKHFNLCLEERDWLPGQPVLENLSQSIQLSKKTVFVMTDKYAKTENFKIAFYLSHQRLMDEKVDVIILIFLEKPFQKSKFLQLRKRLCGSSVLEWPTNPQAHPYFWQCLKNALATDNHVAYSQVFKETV
How it was run: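 Human PBMCs were pre-incubated 30 min with test compound, then stimulated with the respective TLR or IL-1R agonist at doses from earlier work. Cytokines in supernatants were quantified by immunoassay. Viability across the dose range was checked by CellTiter-Glo.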

TLR9 = molecular target: T2, TLR9 (Homo sapiens, UniProt Q9NR96); test: Isolated human pDC assay, ODN2216-driven IFN-α; assay type: cell-based; conditions: fixed dose of MHV370
T2 sequence (Q9NR96 26-1032): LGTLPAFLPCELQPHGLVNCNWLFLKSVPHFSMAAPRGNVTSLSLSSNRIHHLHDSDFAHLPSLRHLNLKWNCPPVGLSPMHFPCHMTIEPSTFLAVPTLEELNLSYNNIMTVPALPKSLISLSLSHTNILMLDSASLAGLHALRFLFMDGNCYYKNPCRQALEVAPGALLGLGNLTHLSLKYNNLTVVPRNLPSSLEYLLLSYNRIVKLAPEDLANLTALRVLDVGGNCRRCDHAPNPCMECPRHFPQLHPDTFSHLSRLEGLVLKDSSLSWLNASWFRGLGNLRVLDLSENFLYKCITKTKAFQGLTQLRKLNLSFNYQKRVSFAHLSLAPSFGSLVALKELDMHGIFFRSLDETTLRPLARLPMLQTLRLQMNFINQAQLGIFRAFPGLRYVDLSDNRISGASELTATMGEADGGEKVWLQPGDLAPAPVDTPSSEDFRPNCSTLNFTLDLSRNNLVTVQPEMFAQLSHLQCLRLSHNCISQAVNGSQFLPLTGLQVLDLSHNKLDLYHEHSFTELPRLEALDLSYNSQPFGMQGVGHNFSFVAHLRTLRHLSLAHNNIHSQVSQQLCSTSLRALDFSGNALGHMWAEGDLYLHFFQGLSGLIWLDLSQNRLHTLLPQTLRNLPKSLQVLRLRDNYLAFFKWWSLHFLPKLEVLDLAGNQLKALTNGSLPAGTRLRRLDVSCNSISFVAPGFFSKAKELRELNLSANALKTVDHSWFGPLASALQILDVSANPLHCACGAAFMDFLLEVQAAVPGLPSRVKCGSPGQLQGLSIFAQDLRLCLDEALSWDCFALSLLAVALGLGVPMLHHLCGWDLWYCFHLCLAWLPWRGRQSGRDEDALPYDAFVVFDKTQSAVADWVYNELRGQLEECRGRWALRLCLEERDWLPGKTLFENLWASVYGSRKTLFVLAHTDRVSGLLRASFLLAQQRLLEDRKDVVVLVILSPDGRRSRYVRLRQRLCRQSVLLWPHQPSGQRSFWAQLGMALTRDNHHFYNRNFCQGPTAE
How it was run: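 pDCs were negatively enriched from PBMCs and resuspended in RPMI1640 with 10 ng/mL recombinant human IL-3. They were pre-treated 30 min with test compound or 0.25% v/v DMSO. Stimulation was 20 h at 37°C, 5% CO2 with ssRNA40 (10 μg/mL plus 25 μg/mL DOTAP) or ODN2216 (0.3 μM). IFN-α in supernatants was read by AlphaLisa; viability by CellTiter-Glo.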

Cc1cc(N2CCc3c(c(C)nn3CC34CCC(NC(=O)[C@@H]5COCCN5)(CC3)CC4)C2)c2cnn(C)c2n1 [MHV370, (S)-N-(4-((5-(1,6-dimethyl-1H-pyrazolo[3,4-b]pyridin-4-yl)-3-methyl-4,5,6,7-tetrahydro-1H-pyrazolo[4,3-c]pyridin-1-yl)methyl)bicyclo[2.2.2]octan-1-yl)morpholine-3-carboxamide]
IC50 (TLR7): 4.1 ± 0.4 nM | ODN2216/TLR9-dependent IFN-α secretion from pDCs (TLR9): did not block
